Measurements reported in ChEMBL document CHEMBL4052657, “Design, synthesis and biological evaluation of sulfonamide-substituted diphenylpyrimidine derivatives (Sul-DPPYs) as potent focal adhesion kinase (FAK) inhibitors with antitumor activity” (Bioorg Med Chem, 2017).

Tests used:
ASPC1 [1] = test: Antiproliferative activity against human AsPC1 cells assessed as cell viability at 1.25 uM after 72 hrs by CCK8 assay (reference value: 96.9%); assay type: functional; details: ASPC1, 72 h, read-out: Activity
ASPC1 [2] = test: Induction of apoptosis in human AsPC1 cells assessed as necrotic cells at 10 uM after 72 hrs by Annexin-V-FITC/propidium iodide staining based flow cytometry relative to control; assay type: functional
Outline: (§1)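 AsPC-1 cells at 2 to 5 ×10⁵ cells/well were treated for 72 h with DMSO solvent control or compound at 1, 5 or 10 µM in medium with 5% FBS. Cells were then […], stained with annexin V-FITC/propidium iodide and analysed by flow cytometry.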

ASPC1 [3] = test: Antiproliferative activity against human AsPC1 cells assessed as cell viability at 10 uM after 24 hrs by CCK8 assay relative to control; assay type: functional; details: ASPC1, 24 h, read-out: Activity
PANC-1 [4] = test: Antiproliferative activity against human PANC1 cells assessed as cell viability at 8 uM after 48 hrs by CCK8 assay (reference value: 99%); assay type: functional; details: PANC-1, 48 h, read-out: Activity
ASPC1 [5] = test: Induction of apoptosis in human AsPC1 cells assessed as viable cells at 10 uM after 72 hrs by Annexin-V-FITC/propidium iodide staining based flow cytometry relative to control; assay type: functional; details: ASPC1, 72 h, read-out: Activity; outline: as §1
ASPC1 [6] = test: Induction of apoptosis in human AsPC1 cells assessed as viable cells at 1 uM after 72 hrs by Annexin-V-FITC/propidium iodide staining based flow cytometry relative to control; assay type: functional; details: ASPC1, 72 h, read-out: Activity; outline: as §1
ASPC1 [7] = test: Induction of apoptosis in human AsPC1 cells assessed as necrotic cells at 1 uM after 72 hrs by Annexin-V-FITC/propidium iodide staining based flow cytometry relative to control; assay type: functional; outline: as §1
ASPC1 [8] = test: Antiproliferative activity against human AsPC1 cells after 72 hrs by CCK8 assay; details: ASPC1, 72 h
ASPC1 [9] = test: Induction of apoptosis in human AsPC1 cells assessed as early apoptotic cells at 5 uM after 72 hrs by Annexin-V-FITC/propidium iodide staining based flow cytometry relative to control; assay type: functional; outline: as §1
NCI-H1975 = test: Antiproliferative activity against gefitinib-resistant human NCI-H1975 cells harboring FAK after 72 hrs by CCK8 assay; assay type: functional, cell-based; details: NCI-H1975, 72 h
Outline: (§2)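 Cells in RPMI-1640 with 10% FBS and 1% penicillin-streptomycin, 37 °C, 5% CO2. Seeded at 3,000 to 5,000 cells/well and grown one day, then exposed to compound for 72 h at 1.25 to 40 µmol/L, five replicates per concentration. CCK-8 read-out is absorbance at 450 nm. Dose-response curves used five concentrations. IC50 is the mean of at least three separate experiments.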

ASPC1 [10] = test: Antiproliferative activity against human AsPC1 cells assessed as cell viability at 10 uM after 72 hrs by CCK8 assay (reference value: 96.9%); assay type: functional; details: ASPC1, 72 h, read-out: Activity
ASPC1 [11] = test: Antiproliferative activity against human AsPC1 cells assessed as cell viability at 5 uM after 24 hrs by CCK8 assay relative to control; assay type: functional; details: ASPC1, 24 h, read-out: Activity
PANC-1 [12] = test: Antiproliferative activity against human PANC1 cells assessed as cell viability at 0.5 uM after 48 hrs by CCK8 assay (reference value: 99%); assay type: functional; details: PANC-1, 48 h, read-out: Activity
PANC-1 [13] = test: Antiproliferative activity against human PANC1 cells assessed as cell viability at 8 uM after 24 hrs by CCK8 assay relative to control; assay type: functional; details: PANC-1, 24 h, read-out: Activity
PANC-1 [14] = test: Antiproliferative activity against human PANC1 cells assessed as cell viability at 0.5 uM after 72 hrs by CCK8 assay (reference value: 97.5%); assay type: functional; details: PANC-1, 72 h, read-out: Activity
ASPC1 [15] = test: Antiproliferative activity against human AsPC1 cells assessed as cell viability at 1.25 uM after 24 hrs by CCK8 assay relative to control; assay type: functional; details: ASPC1, 24 h, read-out: Activity
PANC-1 [16] = test: Antiproliferative activity against human PANC1 cells assessed as cell viability at 0.5 uM after 24 hrs by CCK8 assay relative to control; assay type: functional; details: PANC-1, 24 h, read-out: Activity
ASPC1 [17] = test: Antiproliferative activity against human AsPC1 cells assessed as cell viability at 1.25 uM after 48 hrs by CCK8 assay (reference value: 98.6%); assay type: functional; details: ASPC1, 48 h, read-out: Activity
PANC-1 [18] = test: Antiproliferative activity against human PANC1 cells after 72 hrs by CCK8 assay; details: PANC-1, 72 h
PANC-1 [19] = test: Antiproliferative activity against human PANC1 cells assessed as cell viability at 2 uM after 72 hrs by CCK8 assay (reference value: 97.5%); assay type: functional; details: PANC-1, 72 h, read-out: Activity
ASPC1 [20] = test: Induction of apoptosis in human AsPC1 cells assessed as late apoptotic cells at 10 uM after 72 hrs by Annexin-V-FITC/propidium iodide staining based flow cytometry relative to control; assay type: functional; outline: as §1
ASPC1 [21] = test: Antiproliferative activity against human AsPC1 cells assessed as cell viability at 5 uM after 72 hrs by CCK8 assay (reference value: 96.9%); assay type: functional; details: ASPC1, 72 h, read-out: Activity
ASPC1 [22] = test: Antiproliferative activity against human AsPC1 cells assessed as cell viability at 10 uM after 48 hrs by CCK8 assay (reference value: 98.6%); assay type: functional; details: ASPC1, 48 h, read-out: Activity
ASPC1 [23] = test: Induction of apoptosis in human AsPC1 cells assessed as late apoptotic cells at 5 uM after 72 hrs by Annexin-V-FITC/propidium iodide staining based flow cytometry relative to control; assay type: functional; outline: as §1
BXPC-3 = test: Antiproliferative activity against human BxPC3 cells after 72 hrs by CCK8 assay; details: BXPC-3, 72 h
ASPC1 [24] = test: Induction of apoptosis in human AsPC1 cells assessed as necrotic cells at 5 uM after 72 hrs by Annexin-V-FITC/propidium iodide staining based flow cytometry relative to control; assay type: functional; outline: as §1
ASPC1 [25] = test: Induction of apoptosis in human AsPC1 cells assessed as viable cells at 5 uM after 72 hrs by Annexin-V-FITC/propidium iodide staining based flow cytometry relative to control; assay type: functional; details: ASPC1, 72 h, read-out: Activity; outline: as §1
Ramos = test: Antiproliferative activity against human Ramos cells after 72 hrs by CCK8 assay; assay type: functional, cell-based; outline: as §2
ASPC1 [26] = test: Induction of apoptosis in human AsPC1 cells assessed as late apoptotic cells at 1 uM after 72 hrs by Annexin-V-FITC/propidium iodide staining based flow cytometry relative to control; assay type: functional; outline: as §1
PANC-1 [27] = test: Antiproliferative activity against human PANC1 cells assessed as cell viability at 2 uM after 48 hrs by CCK8 assay (reference value: 99%); assay type: functional; details: PANC-1, 48 h, read-out: Activity
ASPC1 [28] = test: Antiproliferative activity against human AsPC1 cells assessed as cell viability at 5 uM after 48 hrs by CCK8 assay (reference value: 98.6%); assay type: functional; details: ASPC1, 48 h, read-out: Activity
ASPC1 [29] = test: Induction of apoptosis in human AsPC1 cells after 72 hrs by Annexin-V-FITC/propidium iodide staining based flow cytometry; assay type: functional, cell-based; outline: as §1
PANC-1 [30] = test: Antiproliferative activity against human PANC1 cells assessed as cell viability at 2 uM after 24 hrs by CCK8 assay relative to control; assay type: functional; details: PANC-1, 24 h, read-out: Activity
ASPC1 [31] = test: Induction of apoptosis in human AsPC1 cells assessed as early apoptotic cells at 1 uM after 72 hrs by Annexin-V-FITC/propidium iodide staining based flow cytometry relative to control; assay type: functional; outline: as §1
PANC-1 [32] = test: Antiproliferative activity against human PANC1 cells assessed as cell viability at 8 uM after 72 hrs by CCK8 assay (reference value: 97.5%); assay type: functional; details: PANC-1, 72 h, read-out: Activity
L02 = test: Antiproliferative activity against human LO2 cells after 72 hrs by CCK8 assay; details: L02, 72 h
ASPC1 [33] = test: Induction of apoptosis in human AsPC1 cells assessed as early apoptotic cells at 10 uM after 72 hrs by Annexin-V-FITC/propidium iodide staining based flow cytometry relative to control; assay type: functional; outline: as §1

Compound: CNC(=O)c1ccccc1Nc1nc(Nc2ccc(NS(=O)(=O)c3ccc(F)cc3)cc2)ncc1Cl
- viability at 1.25 µM (ASPC1 [1]): 52%
- Activity (ASPC1 [2]): 0.6%
- viability at 10 µM (ASPC1 [3]): 52%
- viability at 8 µM (PANC-1 [4]): 21.3%
- viability at 10 µM (ASPC1 [5]): 12.1%
- viability at 1 µM (ASPC1 [6]): 43.6%
- Activity (ASPC1 [7]): 0.6%
- IC50 (ASPC1 [8]): 3.92 µM
- Activity (ASPC1 [9]): 21.8%
- IC50 (NCI-H1975): 3.71 µM
- viability at 10 µM (ASPC1 [10]): 23.9%
- viability at 5 µM (ASPC1 [11]): 79.4%
- viability at 0.5 µM (PANC-1 [12]): 53.3%
- viability at 8 µM (PANC-1 [13]): 42.8%
- viability at 0.5 µM (PANC-1 [14]): 45.9%
- viability at 1.25 µM (ASPC1 [15]): 90%
- viability at 0.5 µM (PANC-1 [16]): 71.6%
- viability at 1.25 µM (ASPC1 [17]): 79.4%
- IC50 (PANC-1 [18]): 0.53 µM
- viability at 2 µM (PANC-1 [19]): 36.2%
- Activity (ASPC1 [20]): 62.9%
- viability at 5 µM (ASPC1 [21]): 49.1%
- viability at 10 µM (ASPC1 [22]): 47.1%
- Activity (ASPC1 [23]): 53.1%
- IC50 (BXPC-3): 6.92 µM
- Activity (ASPC1 [24]): 1.1%
- viability at 5 µM (ASPC1 [25]): 24%
- IC50 (Ramos): 2.18 µM
- Activity (ASPC1 [26]): 27.3%
- viability at 2 µM (PANC-1 [27]): 39.3%
- viability at 5 µM (ASPC1 [28]): 76%
- Activity (ASPC1 [29]): Dose-dependent effect
- viability at 2 µM (PANC-1 [30]): 68.8%
- Activity (ASPC1 [31]): 28.5%
- viability at 8 µM (PANC-1 [32]): 17.2%
- IC50 (L02): 11.5 µM
- Activity (ASPC1 [33]): 24.4%

Compound: CNC(=O)c1ccccc1Nc1nc(Nc2ccc(NS(=O)(=O)c3ccc(C)cc3)c(OC)c2)ncc1Cl
- IC50 (ASPC1 [8]): 10.1 µM
- IC50 (NCI-H1975): 8.5 µM
- IC50 (PANC-1 [18]): > 40 µM
- IC50 (BXPC-3): 22.5 µM
- IC50 (Ramos): 12.1 µM
- IC50 (L02): > 40 µM

Compound: CNC(=O)c1ccccc1Nc1nc(Nc2ccc(NS(=O)(=O)c3ccc(OC)cc3)c(C)c2)ncc1Cl
- IC50 (ASPC1 [8]): 1.78 µM
- IC50 (NCI-H1975): 4.89 µM
- IC50 (PANC-1 [18]): 0.03 µM
- IC50 (BXPC-3): 10.6 µM
- IC50 (Ramos): 4.61 µM
- IC50 (L02): 2.88 µM

Compound: CNC(=O)c1ccccc1Nc1nc(Nc2ccc(Oc3ccc(NS(C)(=O)=O)cc3)cc2)ncc1Cl
- IC50 (ASPC1 [8]): 2.75 µM
- IC50 (NCI-H1975): 6.29 µM
- IC50 (PANC-1 [18]): 3.61 µM
- IC50 (BXPC-3): 14.2 µM
- IC50 (Ramos): 19.8 µM
- IC50 (L02): 16.5 µM

Compound: CNC(=O)c1ccccc1Nc1nc(Nc2ccc(N3CCOCC3)cc2OC)ncc1Cl
- IC50 (ASPC1 [8]): 6.73 µM
- IC50 (PANC-1 [18]): > 20 µM
- IC50 (BXPC-3): 1.03 µM
- IC50 (L02): 5.37 µM

Compound: CNC(=O)c1ccccc1Nc1nc(Nc2ccc(NS(=O)(=O)c3ccc(OC)cc3)cc2)ncc1Cl
- IC50 (ASPC1 [8]): 3.49 µM
- IC50 (NCI-H1975): 4.28 µM
- IC50 (PANC-1 [18]): 1.8 µM
- IC50 (BXPC-3): 24.1 µM
- IC50 (Ramos): 9.1 µM
- IC50 (L02): 8.37 µM
